Reference: ChEMBL document CHEMBL4613275, “Sulfonimide and Amide Derivatives as Novel PPARα Antagonists: Synthesis, Antiproliferative Activity, and Docking Studies” (ACS Med Chem Lett, 2020)
One block for each molecule: values may come before it. Active and inactive are the calls of the source. The calls are words filed in the database; no cut-off is given here.

Columns and labels:
[1] = system: A498; experiment: Antiproliferative activity against human A498 cells assessed as inhibition of cell growth at 75 uM incubated for 72 hrs by MTT assay relative to control; format: functional; details: A498, 72 h
[2] = organism: Homo sapiens; experiment: Antiproliferative activity against human PTJ64i cells assessed as inhibition of cell growth incubated for 72 hrs by MTT assay; format: functional
How it was run: (§1)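 MTT viability assay after 72 h exposure to compound over 0–24 μM, 24 μM being the highest concentration. […] Data are means ± SD of duplicate experiments, five replicates each.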

[3] = target: T1, Peroxisome proliferator-activated receptor alpha (Homo sapiens, UniProt Q07869); experiment: Antagonist activity at GAL4-tagged human PPARalpha LBD expressed in human HepG2 cells assessed as inhibition of Wy14,643-induced receptor transactivation incubated for 20 to 22 hrs by luciferase reporter gene assay; format: cell-based
T1 sequence (Q07869 whole entry): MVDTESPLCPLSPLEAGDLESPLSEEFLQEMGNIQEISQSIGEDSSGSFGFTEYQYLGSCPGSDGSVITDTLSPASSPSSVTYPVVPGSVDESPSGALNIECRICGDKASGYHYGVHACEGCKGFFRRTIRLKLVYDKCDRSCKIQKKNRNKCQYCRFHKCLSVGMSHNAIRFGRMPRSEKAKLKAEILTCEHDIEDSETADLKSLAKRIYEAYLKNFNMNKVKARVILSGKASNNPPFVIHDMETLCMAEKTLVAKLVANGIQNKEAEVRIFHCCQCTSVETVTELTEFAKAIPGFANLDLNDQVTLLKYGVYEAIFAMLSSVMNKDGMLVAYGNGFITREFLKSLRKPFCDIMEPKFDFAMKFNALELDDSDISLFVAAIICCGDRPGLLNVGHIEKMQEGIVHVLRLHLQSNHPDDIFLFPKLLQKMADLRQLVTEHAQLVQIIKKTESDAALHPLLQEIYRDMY

[4] = system: A498; experiment: Antiproliferative activity against human A498 cells assessed as inhibition of cell growth incubated for 72 hrs by MTT assay; format: functional; details: for CC50: A498, 72 h; how it was run: as §1
[5] = system: ASPC1; experiment: Antiproliferative activity against human AsPC1 cells assessed as inhibition of cell growth at 75 uM incubated for 72 hrs by MTT assay relative to control; format: functional; details: ASPC1, 72 h
[6] = Selectivity index, ratio of CC50 for human HFF1 cells to CC50 for human PTJ86i cells; format: toxicity; details: HFF1 cells and PTJ86i cells
[7] = Selectivity index, ratio of CC50 for human HFF1 cells to CC50 for human PTJ64i cells; format: toxicity; details: HFF1 cells and PTJ64i cells
[8] = system: SW480; experiment: Antiproliferative activity against human SW480 cells assessed as inhibition of cell growth at 75 uM incubated for 72 hrs by MTT assay relative to control; format: functional; details: SW480, 72 h
[9] = system: SW480; experiment: Antiproliferative activity against human SW480 cells assessed as inhibition of cell growth incubated for 72 hrs by MTT assay; format: functional; details: for CC50: SW480, 72 h; how it was run: as §1
[10] = system: Capan-2; experiment: Antiproliferative activity against human Capan2 cells assessed as inhibition of cell growth incubated for 72 hrs by MTT assay; format: functional; details: for CC50: Capan-2, 72 h; how it was run: as §1
[11] = system: HT-29; experiment: Antiproliferative activity against human HT-29 cells assessed as inhibition of cell growth at 75 uM incubated for 72 hrs by MTT assay relative to control; format: functional; details: HT-29, 72 h
[12] = system: HT-29; experiment: Antiproliferative activity against human HT-29 cells assessed as inhibition of cell growth incubated for 72 hrs by MTT assay; format: functional; details: for CC50: HT-29, 72 h; how it was run: as §1
[13] = system: Capan-2; experiment: Antiproliferative activity against human Capan2 cells assessed as inhibition of cell growth at 75 uM incubated for 72 hrs by MTT assay relative to control; format: functional; details: Capan-2, 72 h
[14] = system: HFF-1; experiment: Cytotoxicity against human HFF1 cells assessed as reduction in cell viability incubated for 72 hrs by MTT assay; format: cell-based; details: hff-1, 72 h; how it was run: as §1
[15] = system: BXPC-3; experiment: Antiproliferative activity against human BxPC3 cells assessed as inhibition of cell growth incubated for 72 hrs by MTT assay; format: functional; details: for CC50: BXPC-3, 72 h; how it was run: as §1
[16] = organism: Homo sapiens; experiment: Antiproliferative activity against human PTJ86i cells assessed as inhibition of cell growth incubated for 72 hrs by MTT assay; format: functional; how it was run: as §1
[17] = target: T2, Peroxisome proliferator-activated receptor gamma (Homo sapiens) (UniProt P37231); experiment: Effect on GAL4-tagged human PPARgamma LBD expressed in human HepG2 cells incubated for 20 to 22 hrs by luciferase reporter gene assay; format: cell-based
T2 sequence (whole entry): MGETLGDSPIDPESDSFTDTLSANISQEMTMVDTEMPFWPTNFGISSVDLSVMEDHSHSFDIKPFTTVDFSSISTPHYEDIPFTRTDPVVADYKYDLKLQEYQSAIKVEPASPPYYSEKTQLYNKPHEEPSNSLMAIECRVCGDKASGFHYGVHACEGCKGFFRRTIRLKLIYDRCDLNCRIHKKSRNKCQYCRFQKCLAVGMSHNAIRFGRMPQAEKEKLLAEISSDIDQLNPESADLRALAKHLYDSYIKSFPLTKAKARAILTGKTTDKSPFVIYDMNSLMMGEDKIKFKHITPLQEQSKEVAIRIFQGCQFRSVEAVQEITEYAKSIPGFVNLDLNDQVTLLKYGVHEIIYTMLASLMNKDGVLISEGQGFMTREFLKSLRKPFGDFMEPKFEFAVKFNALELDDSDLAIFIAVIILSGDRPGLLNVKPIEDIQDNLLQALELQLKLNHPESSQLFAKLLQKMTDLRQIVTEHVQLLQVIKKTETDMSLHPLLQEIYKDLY

[18] = Antiproliferative activity against human PTJ86i cells assessed as inhibition of cell growth at 75 uM incubated for 72 hrs by MTT assay relative to control; format: functional
[19] = system: BXPC-3; experiment: Antiproliferative activity against human BxPC3 cells assessed as inhibition of cell growth at 75 uM incubated for 72 hrs by MTT assay relative to control; format: functional; details: BXPC-3, 72 h
[20] = system: ASPC1; experiment: Antiproliferative activity against human AsPC1 cells assessed as inhibition of cell growth incubated for 72 hrs by MTT assay; format: functional; details: for CC50: ASPC1, 72 h; how it was run: as §1
[21] = system: HepG2; experiment: Cytotoxicity against human HepG2 cells at >5 uM; format: cell-based
[22] = target: T3, Peroxisome proliferator-activated receptor gamma (Homo sapiens, UniProt P37231); experiment: Antagonist activity at GAL4-tagged human PPARgamma LBD expressed in human HepG2 cells assessed as inhibition of Rosiglitazone-induced receptor transactivation incubated for 20 to 22 hrs by luciferase reporter gene assay
T3 sequence (P37231 whole entry): T2 sequence (whole entry)

[23] = target: T2, Peroxisome proliferator-activated receptor gamma (Homo sapiens); experiment: Agonist activity at GAL4-tagged human PPARgamma LBD expressed in human HepG2 cells incubated for 20 to 22 hrs by luciferase reporter gene assay; format: cell-based

IC50 [3]: 0.24 µM | Activity [17]: inactive
SMILES: CC(C)(Oc1ccc(CCOc2ccc(NC(=O)c3ccccc3)cc2)cc1)C(=O)NS(=O)(=O)c1ccccc1
inhibition at 75 µM [1]: 51 to 71% | inhibition [2]: Dose-dependent effect | inhibition [4]: Dose-dependent effect | CC50 [4]: 4.6 µM | inhibition at 75 µM [5]: 41 to 92% | selectivity ratio [6]: > 11.3 | selectivity ratio [7]: > 9.45 | inhibition at 75 µM [8]: 52 to 98% | inhibition [9]: Dose-dependent effect | CC50 [9]: 7 µM | inhibition [10]: Dose-dependent effect | CC50 [10]: 7 µM | inhibition at 75 µM [11]: 52 to 98% | inhibition [12]: Dose-dependent effect | CC50 [12]: 7 µM | inhibition at 75 µM [13]: 41 to 92% | CC50 [14]: > 24 µM | inhibition [15]: Dose-dependent effect | CC50 [15]: 7 µM | inhibition [16]: Dose-dependent effect | inhibition at 75 µM [18]: 84 to 98% | inhibition at 75 µM [19]: 41 to 92% | inhibition [20]: Dose-dependent effect | CC50 [20]: 7 µM

IC50 [3]: 12.1 µM | Activity [17]: inactive
SMILES: CC(C)(Oc1ccc(CCOc2ccc(NC(=O)c3ccccc3)cc2)cc1)C(=O)NCc1ccccc1

IC50 [3]: 7 µM | Activity [17]: inactive
SMILES: CC(C)(Oc1ccc(CCOc2ccc(NC(=O)c3ccccc3)cc2)cc1)C(N)=O

Activity [17]: inactive
SMILES: CCCCNC(=O)C(C)(C)Oc1ccc(CCOc2ccc(NC(=O)c3ccccc3)cc2)cc1

Second part, the molecule before the results:

SMILES: CCC(=O)NC[C@H](Cc1ccc(OCCc2nc(-c3ccccc3)oc2C)cc1)N/C(C)=C\C(=O)c1ccc(C(F)(F)F)cc1
inhibition at 75 µM [18]: 85 to 92%

SMILES: CC(C)(Oc1ccc(CCOc2ccc(/N=N/c3ccccc3)cc2)cc1)C(=O)Nc1ccccc1
Activity [17]: inactive

SMILES: CC(C)(Oc1ccc(CCOc2ccc(/N=N/c3ccccc3)cc2)cc1)C(=O)NS(=O)(=O)c1ccc(Cl)cc1
inhibition at 75 µM [1]: 51 to 71% | inhibition [2]: Dose-dependent effect | IC50 [3]: 0.21 µM | inhibition [4]: Dose-dependent effect | CC50 [4]: > 24 µM | inhibition at 75 µM [5]: 41 to 92% | selectivity ratio [6]: > 6.63 | selectivity ratio [7]: > 6.35 | inhibition at 75 µM [8]: 52 to 98% | inhibition [9]: Dose-dependent effect | CC50 [9]: > 24 µM | inhibition [10]: Dose-dependent effect | CC50 [10]: > 24 µM | inhibition at 75 µM [11]: 52 to 98% | inhibition [12]: Dose-dependent effect | CC50 [12]: > 24 µM | inhibition at 75 µM [13]: 41 to 92% | CC50 [14]: > 24 µM | inhibition [15]: Dose-dependent effect | CC50 [15]: > 24 µM | inhibition [16]: Dose-dependent effect | Activity [17]: inactive | inhibition at 75 µM [18]: 84 to 98% | inhibition at 75 µM [19]: 41 to 92% | inhibition [20]: Dose-dependent effect | CC50 [20]: > 24 µM

SMILES: CC(C)(Oc1ccc(CCOc2ccc(NC(=O)Nc3ccccc3)cc2)cc1)C(=O)NCc1ccccc1
IC50 [3]: 10.3 µM | Activity [17]: inactive

SMILES: CC(C)(Oc1ccc(CCOc2ccc(/N=N/c3ccccc3)cc2)cc1)C(=O)NS(=O)(=O)c1ccccc1
Activity [21]: Toxic | IC50 [3]: 1.2 µM | IC50 [22]: 14 µM | Imax [17]: 87%

SMILES: CC(C)(CCCOc1ccc(/C=C/c2ccccc2)cc1)C(=O)NS(C)(=O)=O
Activity [21]: Toxic | Activity [23]: inactive
